This note sets out measurements from ChEMBL document CHEMBL5325390, “1,2,4-Triazole-3-thione analogues with an arylakyl group at position 4 as metallo-β-lactamase inhibitors” (Bioorg Med Chem, 2022).

Calls of active or inactive are those of the source. The rule behind the calls is not given here.

Metallo-beta-lactamase type 2, sequence (C7C422 whole entry): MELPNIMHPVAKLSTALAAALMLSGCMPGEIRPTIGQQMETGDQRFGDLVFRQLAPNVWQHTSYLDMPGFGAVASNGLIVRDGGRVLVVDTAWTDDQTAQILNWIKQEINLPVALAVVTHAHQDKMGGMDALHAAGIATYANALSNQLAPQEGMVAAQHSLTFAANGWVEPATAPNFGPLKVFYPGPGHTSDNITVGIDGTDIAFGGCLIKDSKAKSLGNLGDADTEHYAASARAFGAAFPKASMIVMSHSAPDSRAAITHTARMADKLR

The subject of one test is Klebsiella pneumoniae. Nature of the test: Antimicrobial synergistic activity against blaVIM-1-producing multidrug-resistant Klebsiella pneumoniae 7023 clinical isolate assessed as meropenem MIC at 32 ug/ml by CLSI based broth microdilution method (reference value: 16 ug/ml). The test is classed as functional. Conditions: dose 32 µg/ml.
Turning to `Oc1ccc(CCn2c(-c3cccc(-c4ccccc4)c3)n[nH]c2=S)cc1O`, the minimum inhibitory concentration (MIC) – broadly, the lowest concentration that inhibits growth of the organism – was found to be 16 µg/mL.

Regarding `COc1ccc(O)c(-c2n[nH]c(=S)n2CC2OC(=O)c3ccccc32)c1` (centres undefined), the MIC was found to be 2 µg/mL.

Take `Sc1nnc(-c2ccccc2)n1Cc1ccccc1`: the minimal inhibitory concentration (MIC) worked out at 4 µg/mL.

In the case of `O=C(O)c1cccc(Cn2c(-c3ccccc3)n[nH]c2=S)c1`, the MIC is 2 µg/mL.

Another test concerns the target Metallo-beta-lactamase type 2 (Bacteria, UniProt C7C422). Nature of the test: Binding affinity to NDM1 (unknown origin) expressed in Escherichia coli BL21(DE3) assessed as inhibition constant by measuring rate of substrate hydrolysis by UV-Vis spectrophotometric analysis. The settings on record: read-out: Ki. The gist of the method:
(§1)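 Purified MBL (1–70 nM) with 150 µM imipenem or meropenem as reporter substrate, 50 mM HEPES pH 7.5, 30 °C. Hydrolysis followed by absorbance at 300 nm without and with inhibitor (0.5 µM–1 mM). Ki from the slope of v0/vi vs [I] under a competitive model, or from Dixon plots varying inhibitor and substrate. […] Triplicate, mean ± SD.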
Consider `Oc1ccc(CCn2c(-c3cccc(-c4ccccc4)c3)n[nH]c2=S)cc1O`, for which the Ki (as a rule, the equilibrium dissociation constant of an inhibitor or competing ligand from its target) was 17.4 µM.

For another test, the system named is metallo-β-lactamase IMP-1 (Pseudomonas aeruginosa). The test can be described thus: Inhibition of IMP1 (unknown origin) expressed in Escherichia coli BL21(DE3) assessed as substrate hydrolysis at 100 uM by UV-Vis spectrophotometric analysis relative to control.
Conditions: not given
As to `COc1ccc(O)c(-c2n[nH]c(=S)n2CC2OC(=O)c3ccccc32)c1` (centres undefined), the inhibition (commonly the change of the read-out against control, counted positive when it falls) was found to be 47%.

Consider `O=C(O)c1cccc(Cn2c(-c3ccccc3)n[nH]c2=S)c1`, for which the inhibition was less than 30%.

In the next test the test system is Klebsiella pneumoniae. The test can be described thus: Antimicrobial synergistic activity against blaVIM-4-producing multidrug-resistant Klebsiella pneumoniae VA416/02 clinical isolate assessed as meropenem MIC at 32 ug/ml by CLSI based broth microdilution method (reference value: 16 ug/ml). The settings on record: dose 32 µg/ml. The test is classed as functional. Background: In broth dilution the organism is exposed to a series of concentrations in liquid medium.
Regarding `Oc1ccc(CCn2c(-c3cccc(-c4ccccc4)c3)n[nH]c2=S)cc1O`, the MIC came out at 2 µg/mL.

Turning to `COc1ccc(O)c(-c2n[nH]c(=S)n2CC2OC(=O)c3ccccc32)c1` (centres undefined), the MIC came out at 2 µg/mL.

For the molecule `Sc1nnc(-c2ccccc2)n1Cc1ccccc1`, the MIC was 4 µg/mL.

With `O=C(O)c1cccc(Cn2c(-c3ccccc3)n[nH]c2=S)c1`, the MIC amounted to 2 µg/mL.

System in another test: not listed separately
Nature of the test: Binding affinity to VIM-4 (unknown origin) expressed in Escherichia coli BL21(DE3) assessed as inhibition constant by measuring rate of substrate hydrolysis by UV-Vis spectrophotometric analysis.
Conditions: not given
The essentials:
as §1
Consider `Oc1ccc(CCn2c(-c3cccc(-c4ccccc4)c3)n[nH]c2=S)cc1O`, for which the Ki was 0.68 µM.

As to `COc1ccc(O)c(-c2n[nH]c(=S)n2CC2OC(=O)c3ccccc32)c1` (centres undefined), the Ki amounted to 0.9 µM.

As to `Sc1nnc(-c2ccccc2)n1Cc1ccccc1`, the Ki came out at 1.5 µM.

As for `O=C(O)c1cccc(Cn2c(-c3ccccc3)n[nH]c2=S)c1`, the Ki was determined as 0.4 µM.

System in another test: not listed separately
The test can be described thus: Binding affinity to IMP1 (unknown origin) expressed in Escherichia coli BL21(DE3) assessed as inhibition constant by measuring rate of substrate hydrolysis by UV-Vis spectrophotometric analysis. Conditions: read-out: Ki. The essentials: as §1
`Oc1ccc(CCn2c(-c3cccc(-c4ccccc4)c3)n[nH]c2=S)cc1O`: the Ki amounted to 9.2 µM.

For `Sc1nnc(-c2ccccc2)n1Cc1ccccc1`, the Ki stood at 8 µM.

A further test concerns the target T1, Angiotensin-converting enzyme (Oryctolagus cuniculus) (UniProt P12822).
T1 sequence (whole entry): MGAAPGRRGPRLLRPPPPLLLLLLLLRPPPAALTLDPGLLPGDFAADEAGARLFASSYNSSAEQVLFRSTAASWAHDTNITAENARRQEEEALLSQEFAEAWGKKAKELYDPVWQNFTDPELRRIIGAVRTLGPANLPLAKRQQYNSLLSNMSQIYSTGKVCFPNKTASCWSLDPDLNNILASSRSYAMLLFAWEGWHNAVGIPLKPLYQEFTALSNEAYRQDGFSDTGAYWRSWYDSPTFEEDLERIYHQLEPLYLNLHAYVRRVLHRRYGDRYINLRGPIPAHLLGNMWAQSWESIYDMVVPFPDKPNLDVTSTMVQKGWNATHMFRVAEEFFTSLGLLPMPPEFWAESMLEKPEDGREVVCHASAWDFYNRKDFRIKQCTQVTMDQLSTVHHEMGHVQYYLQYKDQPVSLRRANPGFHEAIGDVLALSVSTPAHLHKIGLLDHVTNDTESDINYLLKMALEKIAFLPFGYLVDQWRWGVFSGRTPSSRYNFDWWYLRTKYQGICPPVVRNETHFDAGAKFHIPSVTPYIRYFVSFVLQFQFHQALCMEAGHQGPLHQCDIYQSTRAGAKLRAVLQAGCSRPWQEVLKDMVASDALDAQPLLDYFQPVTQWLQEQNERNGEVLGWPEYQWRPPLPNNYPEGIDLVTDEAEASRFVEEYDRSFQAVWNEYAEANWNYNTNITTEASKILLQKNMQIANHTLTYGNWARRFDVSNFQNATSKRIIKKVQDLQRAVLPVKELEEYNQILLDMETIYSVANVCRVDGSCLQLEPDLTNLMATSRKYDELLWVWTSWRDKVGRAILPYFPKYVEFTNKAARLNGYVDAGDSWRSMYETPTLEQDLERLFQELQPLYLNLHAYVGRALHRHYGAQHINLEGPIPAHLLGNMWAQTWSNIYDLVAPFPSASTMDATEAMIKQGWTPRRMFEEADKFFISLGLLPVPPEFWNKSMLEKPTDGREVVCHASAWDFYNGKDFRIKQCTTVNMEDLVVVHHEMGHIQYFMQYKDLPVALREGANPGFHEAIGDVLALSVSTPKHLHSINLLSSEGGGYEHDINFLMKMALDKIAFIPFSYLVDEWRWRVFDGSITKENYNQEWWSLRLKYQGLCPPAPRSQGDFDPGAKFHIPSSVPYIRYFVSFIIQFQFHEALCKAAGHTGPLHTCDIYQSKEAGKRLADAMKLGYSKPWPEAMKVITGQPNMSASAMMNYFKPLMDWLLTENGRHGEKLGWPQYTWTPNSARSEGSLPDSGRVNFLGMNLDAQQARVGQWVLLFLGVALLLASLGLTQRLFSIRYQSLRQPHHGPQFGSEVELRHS
Nature of the test: Inhibition of rabbit lung angiotensin-converting enzyme at 100 uM using Abz-Gly-Phe-(NO2)-Pro as substrate by fluorescence based microplate reader analysis relative to control. The class given is tissue-based.
Conditions: not given
The gist of the method: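 Rabbit lung ACE, 1.5 mU per well, in 150 mM Tris, 750 mM NaCl, pH 8.3, with Abz-Gly-Phe(NO2)-Pro substrate. Blank-corrected fluorescence of released Abz-Gly-OH (ex 316, em 413 nm) followed up to 90 min. Test compounds at 100 µM; captopril control at 100 nM. Inhibition % = 100 − (vi/v0 × 100).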
Consider `COc1ccc(O)c(-c2n[nH]c(=S)n2CC2OC(=O)c3ccccc32)c1` (centres undefined), for which the inhibition entry is “inactive”.

Take `Sc1nnc(-c2ccccc2)n1Cc1ccccc1`: the inhibition entry was “inactive”.

Consider `O=C(O)c1cccc(Cn2c(-c3ccccc3)n[nH]c2=S)c1`, for which the inhibition result is “inactive”.

System in the next test: not listed separately
Nature of the test: Binding affinity to VIM-2 (unknown origin) expressed in Escherichia coli BL21(DE3) assessed as inhibition constant by measuring rate of substrate hydrolysis by UV-Vis spectrophotometric analysis.
Conditions: not given
The essentials: as §1
For `Oc1ccc(CCn2c(-c3cccc(-c4ccccc4)c3)n[nH]c2=S)cc1O`, the Ki is 1.7 µM.

In the case of `COc1ccc(O)c(-c2n[nH]c(=S)n2CC2OC(=O)c3ccccc32)c1` (centres undefined), the Ki was 3.3 µM.

Consider `O=C(O)c1cccc(Cn2c(-c3ccccc3)n[nH]c2=S)c1`, for which the Ki is 1.8 µM.

The next test deals with Metallo-beta-lactamase type 2 (Bacteria) (UniProt C7C422). The test can be described thus: Inhibition of NDM1 (unknown origin) expressed in Escherichia coli BL21(DE3) assessed as substrate hydrolysis at 100 uM by UV-Vis spectrophotometric analysis relative to control.
Metallo-beta-lactamase type 2 (Bacteria), sequence (C7C422 whole entry): as the sequence (C7C422 whole entry) above
Conditions: not given
The essentials: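 Single-point screen at 100 or 200 µM inhibitor against purified MBL (1–70 nM) with 150 µM imipenem or meropenem reporter substrate, 50 mM HEPES pH 7.5, 30 °C. Initial hydrolysis rate read by absorbance at 300 nm and compared with the uninhibited reaction. Triplicate.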
Take `COc1ccc(O)c(-c2n[nH]c(=S)n2CC2OC(=O)c3ccccc32)c1` (centres undefined): the inhibition is 68%.

Consider `Sc1nnc(-c2ccccc2)n1Cc1ccccc1`, for which the inhibition is less than 30%.

As to `O=C(O)c1cccc(Cn2c(-c3ccccc3)n[nH]c2=S)c1`, the inhibition is less than 30%.

For another test, the system named is Klebsiella pneumoniae. Nature of the test: Synergistic antimicrobial activity against blaVIM-4-producing multidrug-resistant Klebsiella pneumoniae VA416/02 clinical isolate assessed as fractional inhibitory concentration index in presence of meropenem by checkerboard assay.
Conditions: not given
The test is classed as functional.
Consider `Oc1ccc(CCn2c(-c3cccc(-c4ccccc4)c3)n[nH]c2=S)cc1O`, for which the FIC was determined as 0.48.

A further test addresses Beta-lactamase VIM-1 (Bacteria, UniProt Q8GDC1). Nature of the test: Binding affinity to VIM-1 (unknown origin) expressed in Escherichia coli BL21(DE3) assessed as inhibition constant by measuring rate of substrate hydrolysis by UV-Vis spectrophotometric analysis.
Conditions: not given
The gist of the method:
as §1
On to `Oc1ccc(CCn2c(-c3cccc(-c4ccccc4)c3)n[nH]c2=S)cc1O`, for which the inhibition constant Ki came out at 1.3 µM.

As to `COc1ccc(O)c(-c2n[nH]c(=S)n2CC2OC(=O)c3ccccc32)c1` (centres undefined), the Ki was determined as 1.2 µM.

With `Sc1nnc(-c2ccccc2)n1Cc1ccccc1`, the Ki is 0.72 µM.

In the case of `O=C(O)c1cccc(Cn2c(-c3ccccc3)n[nH]c2=S)c1`, the Ki worked out at 1.4 µM.

The test system of the next test is Escherichia coli. Nature of the test: Synergistic antimicrobial activity against blaNDM-1-producing multidrug-resistant Escherichia coli SI-004M clinical isolate assessed as meropenem MIC at 32 ug/ml by CLSI based microdilution method (reference value: 64 ug/ml). The test is classed as functional. Conditions: dose 32 µg/ml.
Take `Oc1ccc(CCn2c(-c3cccc(-c4ccccc4)c3)n[nH]c2=S)cc1O`: the MIC was 32 µg/mL.

With `COc1ccc(O)c(-c2n[nH]c(=S)n2CC2OC(=O)c3ccccc32)c1` (centres undefined), the MIC was found to be 64 µg/mL.

For the molecule `O=C(O)c1cccc(Cn2c(-c3ccccc3)n[nH]c2=S)c1`, the MIC is 32 µg/mL.
